According to ChEMBL document CHEMBL1140708, “Synthesis and in vivo evaluation of halogenated N,N-dimethyl-2-(2'-amino-4'-hydroxymethylphenylthio)benzylamine derivatives as PET serotonin transporter ligands” (J Med Chem, 2008):

What was measured:
[1] = species on record: Homo sapiens; assay: Selectivity for human DAT to human SERT
Outline: (§1)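 Ratio of Ki at hDAT or hNET to Ki at hSERT. Ki values come from competition binding on transfected cell membranes: [125I]RTI-55 (MDCK-hDAT), [3H]nisoxetine (HEK-hNET) or [3H]citalopram (HEK-hSERT); 12 competitor concentrations from 10^-13 to 10^-5 M.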

[2] = species on record: Homo sapiens; assay: Selectivity for human NET to human SERT; outline: as §1
[3] = target: Sodium-dependent dopamine transporter (Homo sapiens, UniProt Q01959); assay: Displacement of [125I]RTI-55 from human DAT expressed in MDCK cells; format: cell-based
Outline: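 MDCK cells stably expressing hDAT, grown to confluency in DMEM with 10% FBS and Geneticin, harvested in PBS/0.53 mM EDTA. Membranes (30–70 µg protein) were incubated 1 h at room temperature with 2.0 nM [125I]RTI-55 in 42 mM sodium phosphate/320 mM sucrose, pH 7.4. Competitor: 12 concentrations, 10^-13 to 10^-5 M, in triplicate. Filtered through PEI-soaked GF/B filters; Ki averaged over ≥2 assays.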

[4] = Partition coefficient, log P at pH 7.4; format: physicochemical; details: octanol/water
Outline: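 Each 11C-labelled radiotracer was partitioned between 1-octanol and 0.02 M phosphate buffer at pH 7.4.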

[5] = test system: Frontal cortex; assay: Drug uptake in cynomolgus monkey frontal cortex in presence of citalopram after 85 mins; format: ADME, tissue-based, Macaca fascicularis; details: in vivo
Outline: (§2)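 Chase microPET scans in the same male cynomolgus monkey after i.v. 11C radiotracer (6.90–18.10 mCi). R,S-citalopram·HBr, 1.5 mg/kg, was given i.v. as a 30 s bolus at 45 min (ratios at 45 and 85 min) or 60 min (ratios at 55 and 115 min) post-tracer. Value is the region-to-cerebellum activity ratio before and after citalopram.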

[6] = test system: Thalamus; assay: Drug uptake in cynomolgus monkey thalamus in presence of citalopram after 85 mins; format: ADME, tissue-based, Macaca fascicularis; details: in vivo; outline: as §2
[7] = test system: Occipital cortex; assay: Drug uptake in cynomolgus monkey occipital cortex in presence of citalopram after 85 mins; format: ADME, tissue-based, Macaca fascicularis; details: in vivo; outline: as §2
[8] = test system: Caudate; assay: Drug uptake in cynomolgus monkey caudate in presence of citalopram after 85 mins; format: ADME, tissue-based, Macaca fascicularis, Caudate nucleus; details: in vivo; outline: as §2
[9] = test system: Medulla; assay: Drug uptake in cynomolgus monkey medulla after 85 mins; format: ADME, tissue-based, Macaca fascicularis, Medulla of organ; details: in vivo
Outline: (§3)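 Baseline microPET (Concorde P4) scans in one anesthetized adult male cynomolgus monkey (7.50–8.35 kg) after i.v. radiotracer. Attenuation correction used a 68Ge transmission scan; OSEM reconstruction, 3 mm resolution. Value is the region-of-interest to cerebellum activity ratio at 85 min post-injection.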

[10] = test system: Midbrain; assay: Drug uptake in cynomolgus monkey midbrain in presence of citalopram after 85 mins; format: ADME, tissue-based, Macaca fascicularis; details: in vivo; outline: as §2
[11] = test system: Frontal cortex; assay: Drug uptake in cynomolgus monkey frontal cortex after 45 mins; format: ADME, tissue-based, Macaca fascicularis; details: in vivo, 0.75 h; outline: as §2
[12] = test system: Medulla; assay: Drug uptake in cynomolgus monkey medulla after 45 mins; format: ADME, tissue-based, Macaca fascicularis, Medulla of organ; details: in vivo, 0.75 h; outline: as §2
[13] = test system: Pons; assay: Drug uptake in cynomolgus monkey pons after 85 mins; format: ADME, tissue-based, Macaca fascicularis; details: in vivo; outline: as §3
[14] = test system: Occipital cortex; assay: Drug uptake in cynomolgus monkey occipital cortex after 45 mins; format: ADME, tissue-based, Macaca fascicularis; details: in vivo, 0.75 h; outline: as §2
[15] = test system: Frontal cortex; assay: Drug uptake in cynomolgus monkey frontal cortex after 85 mins; format: ADME, tissue-based, Macaca fascicularis; details: in vivo; outline: as §3
[16] = test system: Putamen; assay: Drug uptake in cynomolgus monkey putamen in presence of citalopram after 85 mins; format: ADME, tissue-based, Macaca fascicularis; details: in vivo; outline: as §2
[17] = test system: Thalamus; assay: Drug uptake in cynomolgus monkey thalamus after 45 mins; format: ADME, tissue-based, Macaca fascicularis; details: in vivo, 0.75 h; outline: as §2
[18] = test system: Putamen; assay: Drug uptake in cynomolgus monkey putamen after 45 mins; format: ADME, tissue-based, Macaca fascicularis; details: in vivo, 0.75 h; outline: as §2
[19] = test system: Pons; assay: Drug uptake in cynomolgus monkey pons in presence of citalopram after 85 mins; format: ADME, tissue-based, Macaca fascicularis; details: in vivo; outline: as §2
[20] = test system: Midbrain; assay: Drug uptake in cynomolgus monkey midbrain after 45 mins; format: ADME, tissue-based, Macaca fascicularis; details: in vivo, 0.75 h; outline: as §2
[21] = test system: Midbrain; assay: Drug uptake in cynomolgus monkey midbrain after 85 mins; format: ADME, tissue-based, Macaca fascicularis; details: in vivo; outline: as §3
[22] = test system: Caudate; assay: Drug uptake in cynomolgus monkey caudate after 45 mins; format: ADME, tissue-based, Macaca fascicularis, Caudate nucleus; details: in vivo, 0.75 h; outline: as §2
[23] = test system: Thalamus; assay: Drug uptake in cynomolgus monkey thalamus after 85 mins; format: ADME, tissue-based, Macaca fascicularis; details: in vivo; outline: as §3
[24] = test system: Pons; assay: Drug uptake in cynomolgus monkey pons after 45 mins; format: ADME, tissue-based, Macaca fascicularis; details: in vivo, 0.75 h; outline: as §2
[25] = test system: Medulla; assay: Drug uptake in cynomolgus monkey medulla in presence of citalopram after 85 mins; format: ADME, tissue-based, Macaca fascicularis, Medulla of organ; details: in vivo; outline: as §2
[26] = target: Sodium-dependent serotonin transporter (Homo sapiens, UniProt P31645); assay: Displacement of [3H]citalopram from human SERT expressed in HEK293 cells; format: cell-based
Outline: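 Membranes (30–70 µg protein) from HEK-293 cells stably expressing hSERT, grown in DMEM/10% FBS/Geneticin. Incubated 2 h at room temperature with [3H]citalopram in 53 mM Tris, 126 mM NaCl, 5.3 mM KCl, pH 7.9. Competitor: 12 concentrations, 10^-13 to 10^-5 M, in triplicate. Rapid filtration on GF/B with cold buffer washes; Ki averaged from ≥2 separate assays.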

[27] = target: Sodium-dependent noradrenaline transporter (Homo sapiens, UniProt P23975); assay: Displacement of [3H]nisoxetine from human NET t expressed in HEK293 cells; format: cell-based
Outline: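 Membranes (30–70 µg protein) from HEK-293 cells stably expressing hNET. Equilibrium with [3H]nisoxetine for 4 h at 4 °C in 53 mM Tris, 320 mM NaCl, 5.3 mM KCl, pH 7.4 at 4 °C. Competitor: 12 concentrations, 10^-13 to 10^-5 M, in triplicate. Ended by vacuum filtration through PEI-presoaked GF/B filters; Ki averaged from at least two assays, each in duplicate.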

Sequence of Sodium-dependent dopamine transporter (Q01959 whole entry): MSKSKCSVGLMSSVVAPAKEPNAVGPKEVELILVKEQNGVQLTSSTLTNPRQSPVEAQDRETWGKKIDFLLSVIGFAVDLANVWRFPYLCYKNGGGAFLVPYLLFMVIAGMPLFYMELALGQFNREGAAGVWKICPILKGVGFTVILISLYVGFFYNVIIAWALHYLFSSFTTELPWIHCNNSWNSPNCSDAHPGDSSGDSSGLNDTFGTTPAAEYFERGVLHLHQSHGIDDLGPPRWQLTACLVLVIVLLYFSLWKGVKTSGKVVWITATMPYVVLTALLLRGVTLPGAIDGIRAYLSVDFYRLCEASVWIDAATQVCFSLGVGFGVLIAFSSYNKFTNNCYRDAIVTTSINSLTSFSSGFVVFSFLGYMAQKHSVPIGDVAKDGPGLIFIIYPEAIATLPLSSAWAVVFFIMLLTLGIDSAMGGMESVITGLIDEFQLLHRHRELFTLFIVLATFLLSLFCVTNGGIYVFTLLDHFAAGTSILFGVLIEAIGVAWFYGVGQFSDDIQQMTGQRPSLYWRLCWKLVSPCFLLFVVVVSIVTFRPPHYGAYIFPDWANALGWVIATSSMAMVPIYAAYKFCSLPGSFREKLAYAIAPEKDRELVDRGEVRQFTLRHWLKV
Sequence of Sodium-dependent noradrenaline transporter (P23975 whole entry): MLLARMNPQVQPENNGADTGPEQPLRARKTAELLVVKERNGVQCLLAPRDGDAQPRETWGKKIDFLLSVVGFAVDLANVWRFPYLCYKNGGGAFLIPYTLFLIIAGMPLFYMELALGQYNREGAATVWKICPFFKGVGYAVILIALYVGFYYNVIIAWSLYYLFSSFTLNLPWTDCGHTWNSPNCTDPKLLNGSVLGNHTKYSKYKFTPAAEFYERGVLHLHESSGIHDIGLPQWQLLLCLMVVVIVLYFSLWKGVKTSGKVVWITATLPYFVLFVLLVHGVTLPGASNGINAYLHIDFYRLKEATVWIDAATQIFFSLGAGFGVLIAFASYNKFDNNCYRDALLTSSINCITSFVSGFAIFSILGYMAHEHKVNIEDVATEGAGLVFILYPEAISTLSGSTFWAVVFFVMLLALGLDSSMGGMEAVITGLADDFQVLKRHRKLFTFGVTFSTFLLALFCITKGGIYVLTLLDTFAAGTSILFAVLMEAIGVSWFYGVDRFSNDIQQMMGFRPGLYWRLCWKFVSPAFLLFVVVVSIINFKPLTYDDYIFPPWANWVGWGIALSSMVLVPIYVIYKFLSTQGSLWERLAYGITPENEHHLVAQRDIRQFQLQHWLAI
Sequence of Sodium-dependent serotonin transporter (P31645 whole entry): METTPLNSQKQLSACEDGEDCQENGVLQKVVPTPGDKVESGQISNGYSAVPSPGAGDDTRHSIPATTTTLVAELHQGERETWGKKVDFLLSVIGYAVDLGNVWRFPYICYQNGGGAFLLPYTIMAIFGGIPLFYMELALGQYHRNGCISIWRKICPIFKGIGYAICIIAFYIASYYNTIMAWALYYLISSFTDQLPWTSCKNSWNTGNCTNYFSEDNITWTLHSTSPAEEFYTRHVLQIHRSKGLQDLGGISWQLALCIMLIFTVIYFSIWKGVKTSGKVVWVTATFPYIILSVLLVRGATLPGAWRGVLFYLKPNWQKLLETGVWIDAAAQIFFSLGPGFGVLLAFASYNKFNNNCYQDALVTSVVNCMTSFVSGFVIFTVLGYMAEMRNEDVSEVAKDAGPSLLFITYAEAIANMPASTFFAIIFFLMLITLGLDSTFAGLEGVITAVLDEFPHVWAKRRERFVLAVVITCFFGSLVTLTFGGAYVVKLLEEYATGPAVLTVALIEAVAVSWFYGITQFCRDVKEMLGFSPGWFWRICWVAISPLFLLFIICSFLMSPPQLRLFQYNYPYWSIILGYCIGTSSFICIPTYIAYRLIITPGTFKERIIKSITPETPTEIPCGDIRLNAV

CN(C)Cc1ccccc1Sc1ccc(CO)cc1N
Ratio Ki [1]: > 1000
Ratio Ki [2]: 532
Ki [3]: > 1000 nM
logD [4]: 1.6

CN([11CH3])Cc1cc(F)ccc1Sc1ccc(CO)cc1N
Ratio [5]: 1
Ratio [6]: 1.3
Ratio [7]: 1.04
Ratio [8]: 1.06
Ratio [9]: 2.1
Ratio [10]: 1.2
Ratio [11]: 1.06
Ratio [12]: 2
Ratio [13]: 2.8
Ratio [14]: 1.3
Ratio [15]: 1.04
Ratio [16]: 1.2
Ratio [17]: 1.9
Ratio [18]: 1.8
Ratio [19]: 1.4
Ratio [20]: 2.3
Ratio [21]: 3.4
Ratio [22]: 1.6
Ratio [23]: 2.3
Ratio [24]: 2
Ratio [25]: 1.1
logD [4]: 2.06

CN(C)Cc1cc(I)ccc1Sc1ccc(CO)cc1N
Ratio Ki [1]: > 1000
Ki [26]: 0.31 nM
Ki [27]: 467 nM
Ratio Ki [2]: > 1000
Ki [3]: > 2000 nM
